Data set [1] deals with Respiratory syncytial virus. The data set is described as follows: Antiviral activity against respiratory syncytial virus A2 infected in human Hep2 cells assessed as reduction in virus-induced cytopathic effect after 5 days by MTT assay. It is filed as functional, organism-based. Particulars: A2, HEp-2, 120 h. An outline of the steps: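 HEp2 cells (1.0 × 10⁴/well) infected at low moi (RSV A2 at moi 0.01) and added to serial compound dilutions; incubated 5 days at 37 °C, 5% CO₂. CPE read by MTT (1 mg/ml) metabolism after 2 h incubation.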

The subject of data set [2] is Respiratory syncytial virus. The data set is described as follows: Antiviral activity against respiratory syncytial virus Long infected in human Hep2 cells assessed as reduction in virus-induced cytopathic effect after 5 days by MTT assay. Format: functional, organism-based. Particulars: HEp-2, 120 h.
Data set [3] deals with Respiratory syncytial virus. Put plainly: Antiviral activity against respiratory syncytial virus B1 infected in human Hep2 cells assessed as reduction in virus-induced cytopathic effect after 5 days by MTT assay. It is filed as functional, organism-based. Particulars: B1, HEp-2, 120 h.
A short description of data set [4]: Lipophilicity, log D of the compound at pH 7.4 by chromatography. Format: physicochemical. Particulars: buffer. An outline of the steps: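 Effective logD measured chromatographically on an LC-ABZ column, octanol-saturated mobile phase at pH 7.4.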
A short description of data set [5]: Kinetic solubility in 0.01M HCl buffer at pH 2.0 by nephelometry. Particulars: read-out: Kinetic_solubility. It is filed as physicochemical. The gist of the method: (§1)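 Compound dissolved in DMSO and added to 0.01 M HCl (pH 2) or pH 6.5 isotonic phosphate buffer, 1% final DMSO. Solubility range determined by nephelometry.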
The nature of data set [6]: Kinetic solubility in isotonic phosphate buffer at pH 6.5 by nephelometry. It is filed as physicochemical. Particulars: read-out: Kinetic_solubility. An outline of the steps:
as §1

Data set [7] can be described thus: Elimination half life in Sprague-Dawley rat at 5.1 mg/kg, iv. Format: ADME, organism-based. Further details: dose 5.1 mg/kg, route intravenous. Particulars: in vivo, read-out: beta t1/2 (converted).
Data set [8] is described as follows: Plasma clearance in Sprague-Dawley rat at 5.1 mg/kg, iv. Format: ADME, organism-based. Details: dose 5.1 mg/kg, route intravenous.
Data set [9] is described as follows: Apparent volume of distribution in Sprague-Dawley rat at 5.1 mg/kg, iv. Format: ADME, organism-based. Details: dose 5.1 mg/kg, route intravenous. Particulars: in vivo, read-out: Vz.
Data set [10] is described as follows: Elimination half life in Sprague-Dawley rat at 19 mg/kg, po. Format: ADME, organism-based. Details: dose 19 mg/kg, route oral. Particulars: in vivo, read-out: beta t1/2 (converted). An outline of the steps: (§2)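 Male Sprague Dawley rats, n = 2, oral dose as suspension in hydroxypropylmethylcellulose, in carboxymethylcellulose, or in 0.5% HPMC/0.5% benzyl alcohol/0.4% Tween80. Cmax (µM), T1/2 and F (%) derived from plasma levels.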

A short description of data set [11]: Cmax in Sprague-Dawley rat at 19 mg/kg, po. It is filed as ADME, organism-based. Details: dose 19 mg/kg, route oral. Particulars: in vivo. An outline of the steps:
as §2

The nature of data set [12]: Oral bioavailability in Sprague-Dawley rat at 19 mg/kg. It is filed as ADME, organism-based. Particulars: in vivo. An outline of the steps:
as §2

Data set [13] in a line: Cytotoxicity against human Hep2 cells assessed as reduction in cell viability after 5 days by MTT assay. It is filed as cell-based, HEp-2. The gist of the method: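 Uninfected HEp2 cells (1.0 × 10⁴/well) exposed to serial compound dilutions for 5 days at 37 °C, 5% CO₂. Viability read by MTT (1 mg/ml) metabolism after 2 h incubation.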
The nature of data set [14]: Elimination half life in Sprague-Dawley rat at 3.1 mg/kg, iv. Format: ADME, organism-based. Further details: dose 3.1 mg/kg, route intravenous. Particulars: in vivo, read-out: beta t1/2 (converted). An outline of the steps: (§3)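 Male Sprague Dawley rats given one IV dose. 3.1 mg/kg: n = 1, in 40% propylene glycol, 10% ethanol and 0.4% Tween80 in water. 2.1 mg/kg: n = 2, in 20 mM citrate (pH 2.6) with 5% glucose and 10% DMSO. Total clearance, Vz and T1/2 derived from plasma levels.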

Data set [15] in a line: Total clearance in Sprague-Dawley rat at 3.1 mg/kg, iv. It is filed as ADME, organism-based. Particulars: in vivo. Further details: dose 3.1 mg/kg, route intravenous. The gist of the method: as §3
The nature of data set [16]: Apparent volume of distribution in Sprague-Dawley rat at 3.1 mg/kg, iv. Format: ADME, organism-based. Further details: dose 3.1 mg/kg, route intravenous. Particulars: in vivo, read-out: Vz. An outline of the steps: as §3
Data set [17] can be described thus: Cmax in Sprague-Dawley rat at 18 mg/kg, po. Format: ADME, organism-based. Details: dose 18 mg/kg, route oral. Particulars: in vivo. The gist of the method:
(§4)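 Male Sprague Dawley rats, n = 2, oral dose as suspension with carboxymethylcellulose. Cmax (µM), T1/2 and F (%) derived from plasma levels.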

Data set [18] in a line: Half life in Sprague-Dawley rat at 18 mg/kg, po. Particulars: in vivo. Details: dose 18 mg/kg, route oral. Format: ADME, organism-based. An outline of the steps: as §4
Data set [19] can be described thus: Oral bioavailability in Sprague-Dawley rat at 18 mg/kg. It is filed as ADME, organism-based. Particulars: in vivo. The gist of the method: as §4
Data set [20] deals with Respiratory syncytial virus. Put plainly: Potency shift index, ratio of EC50 for respiratory syncytial virus A2 infected in human Hep2 in presence of 1.5 mg/mL Alpha-1-acid glycoprotein to EC50 for respiratory syncytial virus A2 infected in human Hep2 in absence of Alpha-1-acid glycoprotein. It is filed as functional.
A short description of data set [21]: Elimination half life in Sprague-Dawley rat at 1.1 mg/kg, iv. Format: ADME, organism-based. Further details: dose 1.1 mg/kg, route intravenous. Particulars: in vivo, read-out: beta t1/2 (converted).
The nature of data set [22]: Plasma clearance in Sprague-Dawley rat at 1.1 mg/kg, iv. Details: dose 1.1 mg/kg, route intravenous. Format: ADME, organism-based.
Data set [23] in a line: Apparent volume of distribution in Sprague-Dawley rat at 1.1 mg/kg, iv. Format: ADME, organism-based. Details: dose 1.1 mg/kg, route intravenous. Particulars: in vivo, read-out: Vz.
The nature of data set [24]: Elimination half life in Sprague-Dawley rat at 20 mg/kg, po. It is filed as ADME, organism-based. Details: dose 20 mg/kg, route oral. Particulars: in vivo, read-out: beta t1/2 (converted). The gist of the method:
as §2

Data set [25] is described as follows: Cmax in Sprague-Dawley rat at 20 mg/kg, po. Format: ADME, organism-based. Further details: dose 20 mg/kg, route oral. Particulars: in vivo. The gist of the method:
as §2

Data set [26] in a line: Oral bioavailability in Sprague-Dawley rat at 20 mg/kg. Particulars: in vivo. It is filed as ADME, organism-based. An outline of the steps: as §2
Data set [27] can be described thus: Elimination half life in Sprague-Dawley rat at 0.9 mg/kg, iv. It is filed as ADME, organism-based. Further details: dose 0.9 mg/kg, route intravenous. Particulars: in vivo, read-out: beta t1/2 (converted).
Data set [28] can be described thus: Plasma clearance in Sprague-Dawley rat at 0.9 mg/kg, iv. Format: ADME, organism-based. Further details: dose 0.9 mg/kg, route intravenous.
The nature of data set [29]: Apparent volume of distribution in Sprague-Dawley rat at 0.9 mg/kg, iv. Format: ADME, organism-based. Particulars: in vivo, read-out: Vz. Further details: dose 0.9 mg/kg, route intravenous.
Data set [30] can be described thus: Drug metabolism in iv dosed Sprague-Dawley rat urine assessed as formation of pyridine N-oxides level. It is filed as ADME, organism-based. Particulars: in vivo.
Data set [31] is described as follows: Drug metabolism in orally dosed Sprague-Dawley rat urine assessed as formation of pyridine N-oxides level. Format: ADME, organism-based. Particulars: in vivo, po.
Data set [32] relates to Plasma. Put plainly: Drug metabolism in iv dosed Sprague-Dawley rat plasma assessed as formation of pyridine N-oxides level. Format: ADME, organism-based. Particulars: in vivo.
The test system of data set [33] is Plasma. Put plainly: Drug metabolism in orally dosed Sprague-Dawley rat plasma assessed as formation of pyridine N-oxides level. It is filed as ADME, organism-based. Particulars: in vivo, po.
A short description of data set [34]: Elimination half life in Sprague-Dawley rat at 2.1 mg/kg, iv. Format: ADME, organism-based. Details: dose 2.1 mg/kg, route intravenous. Particulars: in vivo, read-out: beta t1/2 (converted). An outline of the steps: as §3
Data set [35] is described as follows: Total clearance in Sprague-Dawley rat at 2.1 mg/kg, iv. Format: ADME, organism-based. Details: dose 2.1 mg/kg, route intravenous. Particulars: in vivo. The gist of the method:
as §3

A short description of data set [36]: Apparent volume of distribution in Sprague-Dawley rat at 2.1 mg/kg, iv. Format: ADME, organism-based. Details: dose 2.1 mg/kg, route intravenous. Particulars: in vivo, read-out: Vz. An outline of the steps:
as §3

Data set [37] can be described thus: Cmax in Sprague-Dawley rat at 21 mg/kg, po. Particulars: in vivo. Format: ADME, organism-based. Further details: dose 21 mg/kg, route oral. The gist of the method:
as §4

Data set [38] is described as follows: Half life in Sprague-Dawley rat at 21 mg/kg, po. It is filed as ADME, organism-based. Further details: dose 21 mg/kg, route oral. Particulars: in vivo. The gist of the method: as §4
Data set [39] is described as follows: Oral bioavailability in Sprague-Dawley rat at 21 mg/kg. It is filed as ADME, organism-based. Particulars: in vivo. An outline of the steps: as §4

Values after ≈ are worked out from the molar mass of the structure shown.

The values below come from ChEMBL document CHEMBL3393003, “1,2,3,9b-Tetrahydro-5H-imidazo[2,1-a]isoindol-5-ones as a new class of respiratory syncytial virus (RSV) fusion inhibitors. Part 2: identification of BTA9881 as a preclinical candidate” (Bioorg Med Chem Lett, 2015).

Turning to `O=C(c1ccc(F)nc1)N1CCN2C(=O)c3ccncc3[C@]12c1ccc(Cl)cc1`, the EC50 in data set [1] was 75 nM; in [2], 130 nM; in data set [3] it was 290 nM. The chromatographic logD in data set [4] stood at 2.7. The solubility kinetic in data set [5] is over 100 µg/mL; in [6], 25 µg/mL (≈ 61.2 µM). In addition, the half-life is 11 h in data set [7] and 9.3 h in [10]. The clearance in data set [8] was 4.3 mL/min/kg. For the same compound, the Vd in data set [9] is 3.8 L/kg. Besides, in data set [11], the Cmax was found to be 8.8 µM. Also, in data set [12], the bioavailability worked out at 75%.

Turning to `Cn1cc(C(=O)N2CCN3C(=O)c4cc[n+]([O-])cc4[C@@]32c2ccc(Cl)cc2)c(C(F)(F)F)n1`, in data set [1], the concentration for a half-maximal effect (EC50) amounted to 10 nM. Moreover, in data set [13], the CC50 at 120 h was over 5000 nM. Further, the half-life in [14] and in data set [18] was 11 h in each case. Also, in [15], the clearance worked out at 2.2 mL/min/kg. Besides, the Vd in [16] was 2.1 L/kg. In data set [17], this compound displayed a Cmax of 9.3 µM. In data set [19], this compound had a bioavailability of 57%.

Regarding `O=C(c1ccco1)N1CCN2C(=O)c3ccncc3C12c1ccc(Cl)cc1` (racemic), the EC50 in data set [1] amounted to 120 nM; in data set [2], 370 nM; in [3], 170 nM. Also, in data set [20], the “Ratio EC50” value is on record as 3.6. In addition, the CC50 at 120 h in data set [13] was over 19000 nM. In [4], this compound displayed a chromatographic logD of 2.8. The solubility kinetic in data set [5] was 50 µg/mL (≈ 132 µM); in data set [6], over 100 µg/mL. For the same compound, the figures for the half-life in [21] and in data set [24] were 2.4 h and 2.8 h, respectively. In [22], this compound yielded a clearance of 79 mL/min/kg. Further, the Vd in data set [23] is 8.7 L/kg. Moreover, the peak level in data set [25] (Cmax) was 0.44 µM. In data set [26], this compound returned a bioavailability of 21%.

With `Cn1cc(C(=O)N2CCN3C(=O)c4ccncc4C32c2ccc(Cl)cc2)c(C(F)(F)F)n1` (racemic), in data set [1], the EC50 stood at 31 nM. The “Ratio EC50” value in [20] turned out to be 4.3. The CC50 at 120 h in data set [13] is over 16000 nM. For the same compound, the half-life in data set [27] was 5.6 h; in [10] it was 7.1 h. In data set [28], this compound had a clearance of 4 mL/min/kg. Moreover, in data set [29], the Vd stood at 1.9 L/kg. Further, in [11], the Cmax came to 3.6 µM. For the same compound, in data set [12], the bioavailability is 38%. Besides, the Drug metabolism entry in data set [30], in data set [31], in data set [32] and in data set [33] was “metabolite_detected” in each case.

On to `O=C(c1ccc(F)nc1)N1CCN2C(=O)c3cc[n+]([O-])cc3C12c1ccc(Cl)cc1` (racemic), for which, in data set [1], the EC50 was 150 nM. For the same compound, the CC50 at 120 h in data set [13] is over 17000 nM. For the same compound, the results for the half-life in data set [34] and in [38] were 1.7 h and 20 h, respectively. This compound also had a clearance in data set [35] of 7.9 mL/min/kg. Moreover, in data set [36], the Vd came out at 1.2 L/kg. In [37], this compound registered a Cmax of 2.5 µM. Also, the bioavailability in [39] was 85%.
